Ins promoter up – insulin promoter activators in MIN6 cells, imaging, high-content screening, mouse beta cells; 190,000 compounds, 0.3% hits; z-score at 5 µM; MIN6 insulin promoter-GFP reporter; active compounds read high;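 active = z-score above 3 at 5 µM with at least 500 cells counted in the well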
sdo1 growth – growth rescue of sdo1-depleted yeast, primary screen, S. cerevisiae, bone marrow failure model | S. cerevisiae sdo1-depleted JHY4D growth rescue, OD600 30 h; active compounds read high; pdr5 snq2 efflux-pump mutant strain | z-score at 10 µM | 140,000 compounds, 0.21% hits | AID 817, 2007;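 active = z-score above 3 at both the 24 hr and the 30 hr optical density reads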;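 note: z-score against mean and SD of all compound wells on the same plate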
Autophagy HCS – autophagy modulators in MEF cells, primary screen, imaging, high-content, MEF GFP-LC3; MEF GFP-LC3 puncta imaging; test concentration mostly 10 µM; calls only at 10 µM (by protocol); 190,000 compounds, 0.98% hits; AID 463193, 2010;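 active = percentage of spot-positive cells more than 3 SD above its plate mean, without a fluorescence outlier flag or 80% toxicity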;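 note: spot-positive cell cutoff set from DMSO-treated cells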
ROMK primary – ROMK potassium channel modulators, primary screen, cell-based, thallium flux, MLSMR library | ATP-sensitive inward rectifier potassium channel 1 (Homo sapiens), P48048 | Tet-inducible ROMK, thallium flux fluorescence; actives lie on both sides | B-score at 10 µM | 130,000 compounds, 2% hits;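 active = signal ratio slope over the read window, or its plate-corrected B-score, at least 3 SD from the plate mean, either direction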;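 note: B-score of the F/F0 ratio slope over 7 to 12 s after thallium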
ABCB1 inh – ABCB1 efflux pump inhibitors, primary screen, cell-based, multiplex, flow cytometry, ABCG2 counter-screen. ATP-dependent translocase ABCB1 (Homo sapiens), P08183. CCRF-Adr cells, JC-1 efflux. inhibition, % at 6.6 µM. 190,000 compounds, 0.067% hits. AID 1326, 2008; in the data active = inhibition above about 40%;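 note: 0% = vehicle and 100% = reference inhibitor; higher value means more JC-1 retained so stronger ABCB1 efflux block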
ABCG2 inh – ABCG2 efflux pump inhibitors, primary screen, multiplex with ABCB1, IgMXP3 cells, flow cytometry. JC-1 efflux. inhibition, % at 6.6 µM. 190,000 compounds, 0.1% hits. Broad substrate specificity ATP-binding cassette transporter ABCG2 (Homo sapiens), Q9UNQ0;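 active = inhibition above 80%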;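 note: 0% = DMSO and 100% = nicardipine control wells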
Target sequence (Q9UNQ0 whole entry, looked up): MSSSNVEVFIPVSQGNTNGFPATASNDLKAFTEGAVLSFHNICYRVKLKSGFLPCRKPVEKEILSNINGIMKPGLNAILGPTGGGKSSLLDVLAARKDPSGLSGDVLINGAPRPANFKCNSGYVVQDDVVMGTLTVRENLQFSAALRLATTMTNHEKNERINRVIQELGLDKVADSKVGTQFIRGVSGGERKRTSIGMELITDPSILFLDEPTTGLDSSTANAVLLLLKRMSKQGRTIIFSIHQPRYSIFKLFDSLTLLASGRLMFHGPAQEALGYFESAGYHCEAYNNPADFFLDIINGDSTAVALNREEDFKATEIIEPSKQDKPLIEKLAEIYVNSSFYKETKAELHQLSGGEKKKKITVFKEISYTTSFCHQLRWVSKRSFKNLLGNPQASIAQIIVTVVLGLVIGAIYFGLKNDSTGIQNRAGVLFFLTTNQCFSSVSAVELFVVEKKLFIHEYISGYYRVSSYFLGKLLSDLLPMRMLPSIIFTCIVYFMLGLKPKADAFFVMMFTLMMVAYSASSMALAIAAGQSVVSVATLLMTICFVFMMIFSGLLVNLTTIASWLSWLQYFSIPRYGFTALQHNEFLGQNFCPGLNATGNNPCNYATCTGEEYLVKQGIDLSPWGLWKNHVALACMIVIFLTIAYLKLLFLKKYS
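Measure – % inhibition of efflux relative to nicardipine and DMSO · Test system – ABCG2 IgMXP3 and barcoded ABCB1 CCRF-Adr cell mix · Control set – nicardipine as high control, DMSO as low control · Compound – one concentration, 6.6 µM final · Signal – flow cytometry of retained JC-1 fluorescence · Timing – 10 min exposure at 25 °C with rotation, no wash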
ABCB1 confirm – ABCB1 efflux pump inhibitors, confirmation, cell-based, single point, ABCG2 counter-screen; shares compounds with ABCG2 inh; CCRF-Adr cells, JC-1 efflux, flow cytometry; inhibition, % at 6.6 µM; 270 compounds, 7% hits;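 active = inhibition of pump activity above 50%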;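 note: 0% = DMSO and 100% = nicardipine full pump inhibition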
ABCG2 confirm – ABCG2 efflux pump inhibitors, confirmation, single point, IgMXP3 cells, ABCB1 counter-screen paired; shares compounds with ABCG2 inh; inhibition, % at 6.6 µM; 270 compounds, 6% hits; JC-1 efflux, flow cytometry;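 active = inhibition above 50%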;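 note: 0% = DMSO wells and 100% = nicardipine pump inhibitor wells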
IgMXP3 fluor – compound autofluorescence in ABCG2-expressing IgMXP3 cells, confirmation, artefact control for ABC transporter inhibitor project, cell-based, 488/530 nm, flow cytometry | fluorescence at 6.6 µM | 270 compounds, 30% hits | shares compounds with ABCG2 inh | compound autofluorescence 488/530 nm; active compounds read high;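 active = fluorescence in ABCG2-expressing cells above the plate's control-well mean plus 3 SD, cut at about 15 in these data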;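 note: median cell fluorescence with compound minus that of DMSO-treated control cells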
CCRF autofluor – compound autofluorescence in ABCB1-expressing CCRF-Adr cells, confirmation, artefact control for ABC transporter inhibitor project, cell-based, 488/530 nm, flow cytometry; shares compounds with ABCG2 inh; compound autofluorescence 488/530 nm; active compounds read high; fluorescence at 6.6 µM; 270 compounds, 30% hits; AID 1483, 2009;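 active = fluorescence beyond the plate control mean plus 3 SD, with a fluorescence-to-maximum score over 2, cut at about 25 in these data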
Numbers without * were called inactive; i = inactive; u = inconclusive; x = no result shown; + = active, no number. Most compounds without a hit are left out; they make up all but 2.3% or so of the library.

SMILES | Ins promoter up | sdo1 growth | Autophagy HCS | ROMK primary | ABCB1 inh | ABCG2 inh | ABCB1 confirm | ABCG2 confirm | IgMXP3 fluor | CCRF autofluor
O=c1nc(/C=C/c2cccn2-c2ccc([N+](=O)[O-])cc2)cc(C(F)(F)F)[nH]1 | 0.11 | x | i | 0.27 | -1 | 0 | x | x | x | x
CN(C)c1nc(OCCNC(=O)COc2ccc(Cl)cc2Cl)nc(N(C)C)n1 | x | -0.88 | i | -0.48 | 61* | 28 | 37 | 41 | -2.3 | -5.1
CC1=Nc2ccccc2/C1=C\c1nc(-c2ccc(C(F)(F)F)cc2)oc1O | 0.49 | -1.4 | u | x | 44* | 49 | -23 | 13 | 69* | 201*
c1ccc(CN2CCN(c3nc(-c4ccccn4)nc4ccccc34)CC2)cc1 | u | -1.5 | i | -1.1 | 48* | 33 | 37 | 19 | 2.1 | 13
COC(=O)c1cccn(CC(=O)c2ccc(Cl)cc2)c1=O | 0.3 | x | i | 0.48 | 0 | 0 | x | x | x | x
Cc1nc2scc(-c3ccc(C(C)(C)C)cc3)c2c(=O)n1N | -0.84 | x | i | 0.032 | 0 | 1 | x | x | x | x
O=C(Nc1ccc(C(=O)O)cc1)Nc1ccc(F)cc1F | -0.29 | x | i | 0.0051 | 51* | 190* | 1 | 1 | 1.4 | -1.9
CCOC(=O)c1sc2cc([N+](=O)[O-])cc(SCC(C)C)c2c1N | x | 0.56 | + | -1.9 | 32 | 60 | 23 | -7 | 82* | 129*
O=C(c1ccccc1)c1ccc(N2CCOCC2)c(NC(=O)c2ccco2)c1 | x | -2.2 | i | -1 | 4 | 81* | 0 | 47 | 0.46 | 33*
CCN1CCN(CCc2nc3cc(NC(=O)COc4ccc(Cl)cc4)ccc3n2C)CC1 | -0.48 | x | x | x | x | x | x | x | x | x
COc1ccc2nc(SCc3ccccc3C)nc(C)c2c1 | -0.11 | 0.1 | i | x | 2 | 90* | 6 | 45 | 16* | 7.1
COc1ccc2oc(=Nc3ccccc3)c(-c3nc4ccccc4[nH]3)cc2c1 | -0.14 | -0.15 | i | x | 1 | 7 | x | x | x | x
N=C1C(c2nc3ccccc3s2)=C(O)CN1c1ccccc1 | 0.3 | x | i | 1.1 | 0 | 5 | x | x | x | x
COc1cccc(C(=O)OCC(=O)c2c[nH]c3ccccc23)c1O | 0.16 | x | i | 1.2 | -1 | 0 | x | x | x | x
CC(C)C[C@H](NC(=O)c1nc[nH]c1C(=O)N1CCc2ccccc2C1)C(=O)OC(C)(C)C | 0.3 | x | x | x | x | x | x | x | x | x
Nn1c(Cc2cccc3ccccc23)nnc1SCc1ccc(Cl)c(Cl)c1 | 1.3 | -2.1 | i | -1.6 | 66* | 82* | 1 | 17 | 0.36 | -1.9
NS(=O)(=O)c1cccc(NC(=O)Cn2cc(C(F)(F)F)cc(Cl)c2=O)c1 | 1.6 | x | x | x | x | x | x | x | x | x
CN1CCN(C2=CC3=CC(=C(C#N)C#N)CCC3CC2)CC1 (stereo not drawn) | x | x | + | x | + | 85* | 68* | 53* | 29* | 47*
O=C(c1ccc(Cl)c(S(=O)(=O)NCc2ccco2)c1)N1CCN(c2ccccc2F)CC1 | x | -0.92 | i | x | 3 | 28 | x | x | x | x

Compound activity (PubChem BioAssay)
